Calls of active or inactive are those of the source. The rule behind the calls is not given here.
Columns and labels:
[1] = Toxicity in DBA1/J mouse assessed as reduction in body weight at 60 mg/kg, po […] measured thrice per week; type: organism-based; conditions: in vivo, 336 h
[2] = Half life in C57BL/6J mouse at 3 mg/kg, po measured up to 30 hrs by LC-MS/MS analysis; type: ADME, organism-based; conditions: in vivo
Method in brief: (§1)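 Male C57BL/6J mice (n = 6) received single doses of 3 mg/kg po or 1 mg/kg iv. Plasma concentrations were measured by LC-MS. Values are mean ± SD. Oral bioavailability (%F) was calculated from the ratio to iv AUC.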

[3] = AUC (0 to infinity) in C57BL/6J mouse 1 mg/kg, iv measured up to 30 hrs by LC-MS/MS analysis; type: ADME, organism-based; set-up: dose 1 mg/kg, time infinity, route intravenous; conditions: in vivo
Method in brief: (§2)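 Single-dose PK in male C57BL/6J mice (n = 6), dosed 1 mg/kg iv or 3 mg/kg orally. Plasma drug levels were measured by LC-MS, and PK parameters (Tmax, Cmax, t1/2, Cl, AUC, %F) were derived. Values are given as mean ± SD. Oral bioavailability was calculated against the iv AUC.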

[4] = AUC (0 to infinity) in C57BL/6J mouse 3 mg/kg, po measured up to 30 hrs by LC-MS/MS analysis; type: ADME, organism-based; set-up: dose 3 mg/kg, route oral, time infinity; conditions: in vivo; method in brief: as §2
[5] = tested on: Mus musculus; experiment: Antiarthritic activity in complete Freund's adjuvant-induced DBA1/J mouse arthritis model assessed as inhibition in clinical arthritis score at 60 mg/kg, po administered for 14 days relative to control; type: functional, organism-based; conditions: in the assay text read “4 weeks” for “14 days”
Method in brief: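 Male DBA1j mice had arthritis induced with a collagen mixture and were enrolled once clinical signs appeared. Animals were split into four groups of eight: vehicle, a positive control and two doses of test compound. Treatment ran four weeks. The read-out was percentage inhibition of clinical arthritis score versus the vehicle group.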

[6] = Tmax in C57BL/6J mouse at 3 mg/kg, po measured up to 30 hrs by LC-MS/MS analysis; type: ADME, organism-based; conditions: in vivo; method in brief: as §1
[7] = Oral bioavailability in C57BL/6J mouse at 3 mg/kg measured up to 30 hrs by LC-MS/MS analysis; type: ADME, organism-based; conditions: in vivo; method in brief: as §1
[8] = Cmax in C57BL/6J mouse at 3 mg/kg, po measured up to 30 hrs by LC-MS/MS analysis; type: ADME, organism-based; set-up: dose 3 mg/kg, route oral; conditions: in vivo; method in brief: as §1
[9] = Clearance in C57BL/6J mouse at 1 mg/kg, iv measured up to 30 hrs by LC-MS/MS analysis; type: ADME, organism-based; conditions: in vivo; method in brief: as §1
[10] = target: T1, Phosphatidylinositol 4,5-bisphosphate 3-kinase catalytic subunit delta isoform (Homo sapiens, UniProt O00329); experiment: Inhibition of human PI3Kdelta using PIP2 as substrate after 1 hr
T1 sequence (O00329 whole entry): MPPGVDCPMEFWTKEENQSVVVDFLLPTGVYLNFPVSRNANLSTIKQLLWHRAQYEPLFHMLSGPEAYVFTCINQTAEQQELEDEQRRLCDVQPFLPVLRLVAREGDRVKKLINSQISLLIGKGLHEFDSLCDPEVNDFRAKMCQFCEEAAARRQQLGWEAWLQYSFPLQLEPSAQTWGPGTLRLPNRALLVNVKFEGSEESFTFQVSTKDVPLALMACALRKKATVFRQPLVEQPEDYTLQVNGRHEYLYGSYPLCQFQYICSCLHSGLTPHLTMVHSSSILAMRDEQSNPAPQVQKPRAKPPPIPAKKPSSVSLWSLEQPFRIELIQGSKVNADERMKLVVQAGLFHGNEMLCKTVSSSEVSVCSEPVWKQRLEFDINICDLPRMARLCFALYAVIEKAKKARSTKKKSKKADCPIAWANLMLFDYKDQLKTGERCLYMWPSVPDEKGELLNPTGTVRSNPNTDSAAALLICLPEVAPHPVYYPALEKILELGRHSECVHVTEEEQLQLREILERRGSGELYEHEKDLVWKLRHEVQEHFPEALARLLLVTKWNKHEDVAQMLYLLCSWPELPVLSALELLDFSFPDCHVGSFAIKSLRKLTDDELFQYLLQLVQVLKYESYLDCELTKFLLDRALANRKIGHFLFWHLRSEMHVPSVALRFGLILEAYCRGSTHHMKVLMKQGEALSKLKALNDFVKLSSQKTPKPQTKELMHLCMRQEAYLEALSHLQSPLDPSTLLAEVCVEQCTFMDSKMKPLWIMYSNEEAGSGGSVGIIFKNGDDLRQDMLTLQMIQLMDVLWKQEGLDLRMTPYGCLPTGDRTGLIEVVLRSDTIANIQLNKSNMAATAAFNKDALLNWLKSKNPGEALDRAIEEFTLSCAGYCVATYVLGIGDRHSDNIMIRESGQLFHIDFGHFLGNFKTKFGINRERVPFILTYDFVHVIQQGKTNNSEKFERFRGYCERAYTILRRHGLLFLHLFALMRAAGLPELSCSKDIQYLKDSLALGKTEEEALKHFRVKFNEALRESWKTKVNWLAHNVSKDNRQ

**Q.** For `Cn1c(=O)n(-c2ccc(C(C)(C)C#N)cc2)c2c3cc(-c4cnc5ccccc5c4)ccc3ncc21` [DACTOLISIB], which Activity [1] is on record?
**A.** Toxic

**Q.** And the half-life [2]?
**A.** 1.88 h

**Q.** What about the AUC [3] of the same molecule?
**A.** 215 ng·h/mL

**Q.** What about the AUC [4] of the same molecule?
**A.** 244 ng·h/mL

**Q.** What about the inhibition [5] of the same molecule?
**A.** Active

**Q.** And the Tmax [6]?
**A.** 0.21 h

**Q.** And the bioavailability [7]?
**A.** 37.8%

**Q.** What about the Cmax [8] of the same molecule?
**A.** 274 ng/mL

**Q.** And the clearance [9]?
**A.** 72.5 mL/min/kg

**Q.** With `COc1ccc(Cn2c(=O)n(C)c3c4cc(-c5cnc(OC)c(NS(=O)(=O)C(C)C)c5)ccc4ncc32)cc1` as the molecule, how does the IC50 [10] read?
**A.** 6.2 nM

**Q.** For `COc1ccc(Cn2c(=O)n(C)c3c4cc(-c5ccc(OC)nc5)ccc4ncc32)cc1`, which IC50 [10] is on record?
**A.** 11.4 nM

**Q.** Which IC50 [10] does the source give for `COc1ccc(Cn2c(=O)n(C)c3c4cc(-c5cnc(OC)c(NS(=O)(=O)C6CC6)c5)ccc4ncc32)cc1` here?
**A.** 5.9 nM

**Q.** For `COc1ccc(Cn2c(=O)n(C)c3c4cc(-c5ccccc5)ccc4ncc32)cc1`, which IC50 [10] is on record?
**A.** 29.4 nM

**Q.** With `CC(C)c1ccc(Cn2c(=O)n(C)c3c4cc(-c5cnc6ccccc6c5)ccc4ncc32)cc1` as the molecule, how does the IC50 [10] read?
**A.** 28.3 nM
